This note sets out measurements from ChEMBL document CHEMBL3112434, “Identification of proton-pump inhibitor drugs that inhibit Trichomonas vaginalis uridine nucleoside ribohydrolase” (Bioorg Med Chem Lett, 2014).

For one assay, the system named is Trichomonas vaginalis. Description: Inhibition of Trichomonas vaginalis uridine nucleoside ribohydrolase using 5-fluorouridine as substrate at 0.04 to 200 uM after 40 mins by NMR spectrometric analysis. The essentials: (§1)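 UNH at 80 nM in 50 mM potassium phosphate, 0.3 M KCl, pH 6.5, with 10% 2H2O. Test compounds added from DMSO solutions and mixed thoroughly. Reaction read at the 40 min time point. Screening was done at 50 μM in mixtures of three. IC50 determinations used final assay concentrations from 200 μM to 0.04 μM.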

A short description of assay [1]: Inhibition of Trichomonas vaginalis uridine nucleoside ribohydrolase using 5-fluorouridine as substrate after 40 mins by NMR spectrometric analysis. Put shortly:
as §1

Structures are written as SMILES. Calls of active or inactive are those of the source. The rule behind the calls is not given here.

On to `CC1=C(/C=C/C(C)=C/C=C/C(C)=C/C(=O)O)C(C)(C)CCC1`, for which the Active/inactive screening call in the assay with Trichomonas vaginalis is “Active”.

On to `CC(=O)Oc1ccccc1C(=O)Nc1ncc([N+](=O)[O-])s1`, for which the inhibition entry with Trichomonas vaginalis was “Active”.

Turning to `O=C1C(CC[S+]([O-])c2ccccc2)C(=O)N(c2ccccc2)N1c1ccccc1` (stereo unspecified), the Active/inactive screening call in the assay with Trichomonas vaginalis was “Active”.

As for `O=C(O[C@@H]1Cc2c(O)cc(O)cc2O[C@@H]1c1cc(O)c(O)c(O)c1)c1cc(O)c(O)c(O)c1`, the inhibition result in the assay on Trichomonas vaginalis was “Active”.

As to `CCOC(=O)C1=C(COCCN)NC(C)=C(C(=O)OC)C1c1ccccc1Cl` (stereo unspecified), the inhibition entry with Trichomonas vaginalis is “Active”.

For `Sc1ncnc2nc[nH]c12`, the Active/inactive screening call in the assay with Trichomonas vaginalis was “Active”.

As for `COC(=O)C1=C(C)NC(C)=C(C(=O)OCCN(C)Cc2ccccc2)C1c1cccc([N+](=O)[O-])c1` (stereo unspecified), in the assay with Trichomonas vaginalis, the Active/inactive screening call was “Active”.

As for `CCOC(=O)C1=C(C)NC(C)=C(C(=O)OC)C1c1cccc([N+](=O)[O-])c1` (stereo unspecified), in the assay with Trichomonas vaginalis, the Active/inactive screening call is “Active”.

`COc1ccc2[nH]c([S+]([O-])Cc3ncc(C)c(OC)c3C)nc2c1` (stereo unspecified) [OMEPRAZOLE]: the Active/inactive screening call in the assay with Trichomonas vaginalis is “Active”. Further, in assay [1], half-maximal inhibition (IC50) required 2300 nM.

With `COC(=O)C1=C(C)NC(C)=C(C(=O)OC)C1c1ccccc1[N+](=O)[O-]`, the inhibition result in the assay on Trichomonas vaginalis is “Active”.

For `Oc1cc2c(cc1O)[C@H]1c3ccccc3CN[C@@H]1CC2` (relative stereo), the Active/inactive screening call in the assay with Trichomonas vaginalis is “Active”.

Consider `CN[C@@H]1C[C@@H](c2ccc(Cl)c(Cl)c2)c2ccccc21` (relative stereo), for which the inhibition result with Trichomonas vaginalis is “Active”.

On to `CC1=C(/C=C/C(C)=C/C=C/C(C)=C\C(=O)O)C(C)(C)CCC1`, for which the Active/inactive screening call with Trichomonas vaginalis was “Active”.

`CN(C)CCCN1c2ccccc2CCc2ccc(Cl)cc21`: the Active/inactive screening call in the assay with Trichomonas vaginalis was “Active”.

Take `CNC1=Nc2ccc(Cl)cc2C(c2ccccc2)=[N+]([O-])C1`: the inhibition result in the assay on Trichomonas vaginalis is “Active”.

Turning to `COc1ccnc(C[S+]([O-])c2nc3cc(OC(F)F)ccc3[nH]2)c1OC` (stereo unspecified) [PANTOPRAZOLE SODIUM], the Active/inactive screening call with Trichomonas vaginalis was “Active”. Further, in assay [1], the IC50 came out at 14500 nM.

Take `CCC1=C[C@@H]2CN(C1)Cc1c([nH]c3ccccc13)[C@@](C(=O)OC)(c1cc3c(cc1OC)N(C)[C@H]1[C@@](O)(C(=O)OC)[C@H](OC(C)=O)[C@]4(CC)C=CCN5CC[C@]31[C@@H]54)C2`: the Active/inactive screening call in the assay on Trichomonas vaginalis was “Active”.

Regarding `N[C@@H](C(=O)N[C@@H]1C(=O)N2C(C(=O)O)=C(CSc3c[nH]nn3)CS[C@H]12)c1ccc(O)cc1`, the Active/inactive screening call in the assay on Trichomonas vaginalis is “Active”.

Regarding `COC(=O)C1=C(C)NC(C)=C(C(=O)OCC(C)C)C1c1ccccc1[N+](=O)[O-]` (stereo unspecified), the Active/inactive screening call with Trichomonas vaginalis was “Active”.

In the case of `Oc1ccc2c3c1O[C@H]1c4[nH]c5ccccc5c4C[C@@]4(O)[C@@H](C2)N(CC2CC2)CC[C@]314`, the inhibition entry in the assay on Trichomonas vaginalis is “Active”.

For `N[C@@H](C(=O)N[C@@H]1C(=O)N2C(C(=O)O)=C(Cl)CS[C@H]12)c1ccccc1`, the Active/inactive screening call with Trichomonas vaginalis is “Active”.

As for `COCCCOc1ccnc(C[S+]([O-])c2nc3ccccc3[nH]2)c1C` (stereo unspecified) [RABEPRAZOLE], the Active/inactive screening call in the assay on Trichomonas vaginalis is “Active”. In addition, the IC50 in assay [1] was 300 nM.

On to `CN(C)[C@@H]1C(O)=C(C(N)=O)C(=O)[C@@]2(O)C(O)=C3C(=O)c4c(O)cccc4[C@@](C)(O)[C@H]3[C@H](O)[C@@H]12`, for which, in the assay with Trichomonas vaginalis, the Active/inactive screening call was “Active”.
